Assay results: ChEMBL document CHEMBL4321819, “Simple Structural Modifications Converting a Bona fide MDM2 PROTAC Degrader into a Molecular Glue Molecule: A Cautionary Tale in the Design of PROTAC Degraders” (J Med Chem, 2019)
Calls of active or inactive are those of the source. No cut-off for these calls is given here.

Experiments:
RS4-11 = assay: Antiproliferative activity against human RS4:11 cells expressing wild type p53 assessed as MDM2-independent cell growth inhibition after 4 days by WST-8 assay; assay type: functional, cell-based; conditions: RS4-11, 96 h
Outline: (§1)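 Leukemia cells seeded at 10000–20000 cells/well, breast cancer lines at 5000–10000 cells/well. Serially diluted compound added, then 4 days at 37 °C, 5% CO2. Growth read with WST-8 reagent after at least 1 h, absorbance at 450 nm. RS4;11, MOLM-13 and breast lines were grown in RPMI 1640; MV-4-11 and HL-60 in IMDM; all with 10% FBS. Mean ± SE, at least three independent experiments.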

Homo sapiens = species: Homo sapiens; assay: Antiproliferative activity against human RS4:11/IRMI-2 cells harboring p53 hotspot mutation Y236H/R249G assessed as cell growth inhibition after 4 days by WST-8 assay; assay type: functional, cell-based; outline: as §1
[1] = target: T1, E3 ubiquitin-protein ligase Mdm2 (Homo sapiens, UniProt Q00987); assay: Induction of MDM2 degradation in human RS4:11 cells assessed as upregulation of p53 at 1 to 30 nM after 2 hrs by Western blot analysis; assay type: cell-based
Outline: (§2)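 Western blots of MDM2 and p53 protein were run on RS4;11 cells (wild-type p53) in RPMI 1640 with 10% FBS. 2×10^6 cells/well were treated at the indicated concentrations for 1 h or 2 h. Lysis was in ice-cold buffer with protease inhibitor, followed by probing with specific antibodies.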

[2] = target: T1, E3 ubiquitin-protein ligase Mdm2; assay: Induction of MDM2 degradation in human RS4:11 cells assessed as downregulation of MDM2 at 1 to 30 nM after 2 hrs by Western blot analysis; assay type: cell-based; outline: as §2
[3] = target: T1, E3 ubiquitin-protein ligase Mdm2; assay: Induction of MDM2 degradation in human RS4:11 cells assessed as downregulation of MDM2 at 1 to 30 nM after 1 hr by Western blot analysis; assay type: cell-based; outline: as §2
MDA-MB-468 [4] = assay: Antiproliferative activity against human MDA-MB-468 cells assessed as cell growth inhibition after 4 days in presence of control siRNA for 3 days followed by compound treatment by WST-8 assay; assay type: functional, cell-based
[5] = target: T2, Protein cereblon/Eukaryotic peptide chain release factor GTP-binding subunit ERF3A/DNA damage-binding protein 1/Cullin-4A (Homo sapiens) (UniProt Q96SW2+Q16531+Q13619+P15170); assay: Protac activity at GSPT1/CUL4/DDB1/CRBN in human RS4:11 cells expressing wild type p53 assessed as decrease in GSPT1 protein level at 10 nM by Western blot analysis; assay type: cell-based
Outline: (§3)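 RS4;11 (wild-type p53) or RS4;11/IRMI-2 (MDM2 inhibitor-resistant derivative, mutant p53) cells kept in RPMI 1640 with 10% FBS at 37 °C, 5% CO₂. 2×10^6 cells/well treated at the indicated concentrations and times, then lysed in ice-cold lysis buffer with protease inhibitor. GSPT1 detected by Western blot with a specific antibody.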

[6] = target: Cellular tumor antigen p53 (Homo sapiens) (UniProt P04637); assay: Activation of p53 in human RS4:11 cells assessed as increase in MDM2 mRNA expression at 10 nM after 1 to 2 hrs by qRT-PCR analysis; assay type: cell-based
Outline: (§4)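 RS4;11 cells (RPMI 1640, 10% FBS, 37 °C, 5% CO2) treated with 3 nM or 10 nM compound; total RNA extracted and mRNA of p53 targets MDM2, CDKN1A, PUMA and BAX quantified by qRT-PCR. Mean ± standard error from at least three independent experiments.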

MDA-MB-231 [7] = assay: Antiproliferative activity against human MDA-MB-231 cells assessed as cell growth inhibition after 4 days in presence of control siRNA for 3 days followed by compound treatment by WST-8 assay; assay type: functional, cell-based
[8] = target: T1, E3 ubiquitin-protein ligase Mdm2; assay: Induction of MDM2 degradation in human RS4:11/IRMI-2 cells harboring p53 hotspot mutation Y236H/R249G assessed as downregulation of MDM2 at 1 to 30 nM after 2 hrs by Western blot analysis; assay type: cell-based
Outline: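 RS4;11/IRMI-2 cells are an MDM2 inhibitor-resistant line derived from RS4;11, with p53 mutations confirmed by sequencing. 2×10^6 cells/well were treated 2 h at the indicated concentrations. MDM2 protein was probed by Western blot after lysis in ice-cold buffer with protease inhibitor.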

[9] = Antiproliferative activity against human RS4:11/IRMI-2 cells harboring p53 hotspot mutation Y236H/R249G assessed as MDM2-independent cell growth inhibition after 4 days by WST-8 assay; assay type: functional, cell-based; conditions: RS4-11, 96 h; outline: as §1
[10] = target: Cellular tumor antigen p53 (Homo sapiens) (UniProt P04637); assay: Activation of p53 in human RS4:11 cells assessed as increase in PUMA mRNA expression at 10 nM after 1 to 2 hrs by qRT-PCR analysis; assay type: cell-based; outline: as §4
MDA-MB-231 [11] = assay: Antiproliferative activity against human MDA-MB-231 cells transfected with CRBN siRNA LQ-021086-10-0002 assessed as cell growth inhibition after 4 days by WST-8 assay; assay type: functional, cell-based; conditions: MDA-MB-231, 72 h, in the assay text read “after 3 days” for “after 4 days”
Outline: (§5)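 MDA-MB-231 or MDA-MB-468 cells transfected for 2 days using Lipofectamine RNAiMAX with MDM2 siRNA, one of two CRBN siRNAs, or non-targeting control siRNA. Compound then added and growth read by WST-8 at 450 nm.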

MDA-MB-231 [12] = assay: Antiproliferative activity against human MDA-MB-231 cells transfected with CRBN siRNA LQ-021086-11-0002 assessed as cell growth inhibition after 4 days by WST-8 assay; assay type: functional, cell-based; conditions: MDA-MB-231, 96 h; outline: as §5
[13] = target: Cellular tumor antigen p53 (Homo sapiens) (UniProt P04637); assay: Activation of p53 in human RS4:11 cells assessed as increase in CDKN1A mRNA expression at 10 nM after 1 to 2 hrs by qRT-PCR analysis; assay type: cell-based; outline: as §4
HL-60 = assay: Antiproliferative activity against human HL60 cells with lack of p53 assessed as cell growth inhibition after 4 days by WST-8 assay; assay type: functional, cell-based; outline: as §1
MDA-MB-468 [14] = assay: Antiproliferative activity against human MDA-MB-468 cells transfected with CRBN siRNA LQ-021086-10-0002 assessed as cell growth inhibition after 4 days by WST-8 assay; assay type: functional, cell-based; conditions: MDA-MB-468, 96 h; outline: as §5
[15] = target: T1, E3 ubiquitin-protein ligase Mdm2; assay: Induction of MDM2 degradation in human RS4:11 cells assessed as upregulation of p53 at 1 to 30 nM after 1 hr by Western blot analysis; assay type: cell-based; outline: as §2
[16] = target: T2, Protein cereblon/Eukaryotic peptide chain release factor GTP-binding subunit ERF3A/DNA damage-binding protein 1/Cullin-4A (Homo sapiens); assay: Protac activity at GSPT1/CUL4/DDB1/CRBN in human RS4:11 cells expressing wild type p53 assessed as decrease in GSPT1 protein level measured upto 24 hrs by Western blot analysis; assay type: cell-based; outline: as §3
MDA-MB-468 [17] = assay: Antiproliferative activity against human MDA-MB-468 cells transfected with CRBN siRNA LQ-021086-11-0002 assessed as cell growth inhibition after 4 days by WST-8 assay; assay type: functional, cell-based; conditions: MDA-MB-468, 96 h; outline: as §5
[18] = target: Cellular tumor antigen p53 (Homo sapiens) (UniProt P04637); assay: Activation of p53 in human RS4:11 cells assessed as increase in BAX mRNA expression at 10 nM after 1 to 2 hrs by qRT-PCR analysis; assay type: cell-based; outline: as §4
MDA-MB-231 [19] = assay: Antiproliferative activity against human MDA-MB-231 cells harboring mutant p53 assessed as cell growth inhibition after 4 days by WST-8 assay; assay type: functional, cell-based; outline: as §1
MDA-MB-468 [20] = assay: Antiproliferative activity against human MDA-MB-468 cells harboring mutant p53 assessed as cell growth inhibition after 4 days by WST-8 assay; assay type: functional, cell-based; outline: as §1

T1 sequence (Q00987 whole entry, looked up): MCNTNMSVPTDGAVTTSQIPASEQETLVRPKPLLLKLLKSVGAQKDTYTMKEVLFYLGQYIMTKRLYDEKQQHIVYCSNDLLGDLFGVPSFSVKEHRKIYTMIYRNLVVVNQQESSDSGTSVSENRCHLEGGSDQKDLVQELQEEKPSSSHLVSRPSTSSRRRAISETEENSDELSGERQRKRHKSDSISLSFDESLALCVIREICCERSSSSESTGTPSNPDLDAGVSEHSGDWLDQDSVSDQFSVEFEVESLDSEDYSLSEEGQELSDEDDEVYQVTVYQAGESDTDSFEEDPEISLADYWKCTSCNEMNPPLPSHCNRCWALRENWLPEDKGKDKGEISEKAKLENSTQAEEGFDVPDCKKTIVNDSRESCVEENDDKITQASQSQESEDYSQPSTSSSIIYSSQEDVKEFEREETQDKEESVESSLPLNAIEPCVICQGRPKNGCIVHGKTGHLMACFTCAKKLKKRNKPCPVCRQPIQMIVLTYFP
Sequence of Cellular tumor antigen p53 (Homo sapiens) (P04637 whole entry, looked up): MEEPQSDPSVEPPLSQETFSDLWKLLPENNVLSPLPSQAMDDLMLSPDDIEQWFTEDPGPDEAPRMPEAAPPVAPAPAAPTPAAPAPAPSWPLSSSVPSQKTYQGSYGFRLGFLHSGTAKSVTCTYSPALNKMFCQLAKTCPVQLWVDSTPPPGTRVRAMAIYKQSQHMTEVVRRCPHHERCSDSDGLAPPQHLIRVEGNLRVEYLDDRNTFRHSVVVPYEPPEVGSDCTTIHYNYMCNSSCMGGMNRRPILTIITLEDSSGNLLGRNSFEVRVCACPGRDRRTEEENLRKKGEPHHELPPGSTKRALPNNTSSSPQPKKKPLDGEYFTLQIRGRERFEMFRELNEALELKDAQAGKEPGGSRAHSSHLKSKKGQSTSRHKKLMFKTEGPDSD
T2 sequence (P15170 whole entry, looked up): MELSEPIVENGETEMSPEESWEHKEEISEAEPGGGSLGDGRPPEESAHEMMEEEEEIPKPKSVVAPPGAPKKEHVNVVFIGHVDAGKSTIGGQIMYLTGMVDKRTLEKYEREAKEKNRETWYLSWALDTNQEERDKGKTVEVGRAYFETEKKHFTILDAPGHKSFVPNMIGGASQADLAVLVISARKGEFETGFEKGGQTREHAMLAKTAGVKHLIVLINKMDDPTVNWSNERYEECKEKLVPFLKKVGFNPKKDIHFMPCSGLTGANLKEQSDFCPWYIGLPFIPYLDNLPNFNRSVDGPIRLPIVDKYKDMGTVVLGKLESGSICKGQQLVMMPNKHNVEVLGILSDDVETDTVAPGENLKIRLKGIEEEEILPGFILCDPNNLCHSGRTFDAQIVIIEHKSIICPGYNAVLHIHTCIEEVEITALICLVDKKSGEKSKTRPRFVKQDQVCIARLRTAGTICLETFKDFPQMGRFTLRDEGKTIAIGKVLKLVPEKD
T2 sequence (Q13619 whole entry, looked up): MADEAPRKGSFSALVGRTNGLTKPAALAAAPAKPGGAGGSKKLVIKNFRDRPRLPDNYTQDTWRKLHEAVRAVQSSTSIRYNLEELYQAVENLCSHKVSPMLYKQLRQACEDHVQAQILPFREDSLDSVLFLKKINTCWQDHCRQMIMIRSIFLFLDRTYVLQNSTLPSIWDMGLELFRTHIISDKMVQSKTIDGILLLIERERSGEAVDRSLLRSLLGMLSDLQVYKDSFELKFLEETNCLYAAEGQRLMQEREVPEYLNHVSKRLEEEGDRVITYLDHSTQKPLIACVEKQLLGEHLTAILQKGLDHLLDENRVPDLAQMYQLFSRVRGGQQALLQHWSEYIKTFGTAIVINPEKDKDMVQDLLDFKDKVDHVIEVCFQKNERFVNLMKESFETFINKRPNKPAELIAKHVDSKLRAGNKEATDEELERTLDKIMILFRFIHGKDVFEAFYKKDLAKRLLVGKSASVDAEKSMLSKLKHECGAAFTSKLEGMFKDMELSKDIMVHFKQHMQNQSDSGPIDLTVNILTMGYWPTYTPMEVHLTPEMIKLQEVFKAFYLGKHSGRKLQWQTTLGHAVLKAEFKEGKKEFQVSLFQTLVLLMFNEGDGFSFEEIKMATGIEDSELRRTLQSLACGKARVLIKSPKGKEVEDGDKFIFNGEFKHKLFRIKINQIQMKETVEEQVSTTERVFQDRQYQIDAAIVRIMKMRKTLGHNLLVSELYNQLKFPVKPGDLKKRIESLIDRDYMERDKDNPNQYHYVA
T2 sequence (Q16531 whole entry, looked up): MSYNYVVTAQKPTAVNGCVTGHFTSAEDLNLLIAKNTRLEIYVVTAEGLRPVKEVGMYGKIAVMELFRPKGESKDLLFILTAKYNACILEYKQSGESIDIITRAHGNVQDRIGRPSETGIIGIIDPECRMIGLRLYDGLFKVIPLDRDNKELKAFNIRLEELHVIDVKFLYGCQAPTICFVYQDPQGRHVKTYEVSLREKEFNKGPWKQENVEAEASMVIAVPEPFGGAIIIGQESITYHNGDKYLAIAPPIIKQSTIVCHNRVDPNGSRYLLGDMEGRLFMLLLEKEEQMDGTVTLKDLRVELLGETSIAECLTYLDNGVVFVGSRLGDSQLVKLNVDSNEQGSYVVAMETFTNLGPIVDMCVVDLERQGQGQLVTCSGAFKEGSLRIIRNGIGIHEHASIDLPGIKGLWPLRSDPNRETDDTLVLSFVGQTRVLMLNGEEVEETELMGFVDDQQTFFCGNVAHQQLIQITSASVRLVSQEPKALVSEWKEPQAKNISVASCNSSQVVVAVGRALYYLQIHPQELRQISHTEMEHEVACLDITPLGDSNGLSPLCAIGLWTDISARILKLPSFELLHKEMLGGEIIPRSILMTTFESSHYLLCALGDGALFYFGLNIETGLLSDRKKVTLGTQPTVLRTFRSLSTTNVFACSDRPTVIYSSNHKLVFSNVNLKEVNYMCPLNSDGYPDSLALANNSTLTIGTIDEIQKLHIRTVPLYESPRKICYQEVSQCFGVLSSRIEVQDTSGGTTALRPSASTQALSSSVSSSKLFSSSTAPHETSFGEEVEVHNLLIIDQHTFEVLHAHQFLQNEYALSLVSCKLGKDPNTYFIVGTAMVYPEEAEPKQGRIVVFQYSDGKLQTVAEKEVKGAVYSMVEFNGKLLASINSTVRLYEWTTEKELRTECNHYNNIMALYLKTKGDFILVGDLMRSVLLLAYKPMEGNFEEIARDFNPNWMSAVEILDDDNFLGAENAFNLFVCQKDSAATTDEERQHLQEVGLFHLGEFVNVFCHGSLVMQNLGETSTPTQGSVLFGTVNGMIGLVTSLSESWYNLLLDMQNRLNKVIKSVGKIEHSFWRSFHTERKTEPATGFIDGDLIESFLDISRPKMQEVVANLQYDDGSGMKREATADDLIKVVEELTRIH
T2 sequence (Q96SW2 whole entry, looked up): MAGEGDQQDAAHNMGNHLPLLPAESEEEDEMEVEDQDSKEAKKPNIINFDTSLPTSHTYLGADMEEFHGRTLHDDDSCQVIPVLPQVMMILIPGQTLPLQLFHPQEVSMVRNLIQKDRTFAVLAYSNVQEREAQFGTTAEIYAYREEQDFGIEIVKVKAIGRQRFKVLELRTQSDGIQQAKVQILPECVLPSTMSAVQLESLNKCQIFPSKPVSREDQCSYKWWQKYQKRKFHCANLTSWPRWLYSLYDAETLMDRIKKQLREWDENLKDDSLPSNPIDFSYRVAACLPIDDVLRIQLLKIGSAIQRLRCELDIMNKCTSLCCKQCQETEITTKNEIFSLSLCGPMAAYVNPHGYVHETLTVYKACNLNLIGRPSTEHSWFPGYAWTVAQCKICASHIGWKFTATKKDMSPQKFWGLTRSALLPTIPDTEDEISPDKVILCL

O=C1CCC(N2Cc3c(CCCCCNC(=O)c4ccc(NC(=O)[C@@H]5NC6(CCCCC6)[C@@]6(C(=O)Nc7cc(Cl)ccc76)[C@H]5c5cccc(Cl)c5F)cc4)cccc3C2=O)C(=O)N1 (stereo partly drawn)
IC50 (RS4-11): 0.0079 µM
growth inhibition (GI) (Homo sapiens): inactive
Activity [1]: Active
Activity [2]: Active
Activity [3]: Active
IC50 (MDA-MB-468 [4]): > 3 µM
Activity [5]: inactive
Activity [6]: Active
IC50 (MDA-MB-231 [7]): > 3 µM
Activity [8]: Active
IC50 [9]: > 10 µM
Activity [10]: Active
IC50 (MDA-MB-231 [11]): > 3 µM
IC50 (MDA-MB-231 [12]): > 3 µM
Activity [13]: Active
growth inhibition (GI) (HL-60): inactive
IC50 (MDA-MB-468 [14]): > 3 µM
Activity [15]: Active
Activity [16]: inactive
IC50 (MDA-MB-468 [17]): > 3 µM
Activity [18]: Active
growth inhibition (GI) (MDA-MB-231 [19]): inactive
growth inhibition (GI) (MDA-MB-468 [20]): inactive
